Series [1] concerns Enterococcus faecalis. As to the kind of experiment: Antibacterial activity against Enterococcus faecalis ATCC 51299 incubated for 24 hrs by serial broth microdilution method. Type of series: functional, organism-based. The method in brief:
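Broth microdilution in brain heart infusion broth, ~5×10^5 cells/mL log-phase inoculum, serial compound dilutions, 24 h at 37 °C, OD600 read-out. MIC50/MIC90 are the concentrations giving 50%/90% growth inhibition relative to drug-free controls. Two independent experiments in duplicate.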
Background: Dilution methods test growth across graded concentrations, often in twofold steps.

The test system of another series is Salmonella enteritidis. Nature of the series: Antibacterial activity against Salmonella enteritidis ATCC 13076 incubated for 24 hrs by serial broth microdilution method. Type of series: functional. The following applies: Salmonella enterica subsp. enterica serovar Enteritidis. The method in brief:
(§1)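 Log-phase cultures from four colonies grown overnight at 37 °C, inoculated at ~5×10^5 cells/mL in cation-adjusted Mueller–Hinton broth with serially diluted compound. Grown 24 h at 37 °C, then OD600 read. MIC50/MIC90 are the concentrations giving 50%/90% growth inhibition relative to drug-free controls. Two independent experiments in duplicate.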

In series [2] the test system is Streptococcus pneumoniae. Nature of the series: Antibacterial activity against Streptococcus pneumoniae ATCC 49619 incubated for 24 hrs by serial broth microdilution method. Type of series: functional. In outline:
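Cultured in MH medium plus 3% defibrinated sheep blood at 37 °C, 5% CO2. Log-phase inoculum ~5×10^5 cells/mL was exposed to serial compound dilutions for 24 h. MIC50/MIC90 are relative to drug-free controls. Two independent experiments in duplicate.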

For another series, the system named is Erythrocyte. As to the kind of experiment: Hemolytic activity in human RBC at 100 uM measured after 1 hr. It is filed as ADME, cell-based. In outline: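 Fresh human RBCs were PBS-washed and resuspended to OD600 24, then mixed 1:1 by volume with compound serially diluted in PBS. Incubated 1 h at 37 °C without shaking and centrifuged at 1000g for 15 min. Triton X-100 served as positive control. Run in triplicate.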

The next series concerns Escherichia coli. As to the kind of experiment: Antibacterial activity against Escherichia coli BW25113 incubated for 24 hrs by serial broth microdilution method. It is filed as functional, organism-based. In outline:
as §1

The test system of the next series is Klebsiella pneumoniae. As to the kind of experiment: Antibacterial activity against Klebsiella pneumoniae ATCC 13883 incubated for 24 hrs by serial broth microdilution method. Type of series: functional, organism-based. The method in brief:
as §1

The subject of series [3] is Mycolicibacterium smegmatis. Nature of the series: Antibacterial activity against Mycolicibacterium smegmatis MC2 155 at 100 uM incubated for 24 hrs. Type of series: functional, organism-based. The method in brief: (§2)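 Single-concentration growth screen: 100 μM test compound with log-phase bacteria at about 5×10^5 cells/mL. Incubation 24 h at 37 °C. Growth read by OD600 and given as percent of untreated control. MRSA was grown in cation-adjusted Mueller–Hinton broth. M. smegmatis was grown in complete Middlebrook 7H9. Ampicillin and kanamycin served as positive controls.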

Series [4] concerns Staphylococcus aureus. As to the kind of experiment: Antibacterial activity against methicillin-resistant Staphylococcus aureus ATCC 43300 at 100 uM incubated for 24 hrs. Type of series: functional, organism-based. In outline:
as §2

Series [5] deals with Streptococcus pneumoniae. Nature of the series: Antibacterial activity against Streptococcus pneumoniae ATCC 49619 at 100 uM incubated for 24 hrs. It is filed as functional, organism-based. The method in brief: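 Single 100 μM screen in MH medium with 3% defibrinated sheep blood at 37 °C under 5% CO2, ~5×10^5 cells/mL, 24 h.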
Another series deals with Acinetobacter baumannii. Nature of the series: Antibacterial activity against Acinetobacter baumannii ATCC 17961 incubated for 24 hrs by serial broth microdilution method. It is filed as functional. The method in brief: as §1
Series [6] concerns the target T1, tRNA (guanine-N(1)-)-methyltransferase (Pseudomonas aeruginosa (strain ATCC 15692 / DSM 22644 / CIP 104116 / JCM14847 / LMG 12228 / 1C / PRS 101 / PAO1), UniProt Q9HXQ1).
T1 sequence (Q9HXQ1 whole entry): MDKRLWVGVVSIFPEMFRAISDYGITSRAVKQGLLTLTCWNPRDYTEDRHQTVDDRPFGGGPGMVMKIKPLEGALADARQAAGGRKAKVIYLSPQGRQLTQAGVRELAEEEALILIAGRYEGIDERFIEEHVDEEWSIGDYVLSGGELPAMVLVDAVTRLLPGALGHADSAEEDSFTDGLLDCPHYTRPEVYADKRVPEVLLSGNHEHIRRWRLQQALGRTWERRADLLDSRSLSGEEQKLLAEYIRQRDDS
Nature of the series: Inhibition of Pseudomonas aeruginosa tRNA (guanine(37)-N1)-methyltransferase (Leu5 to Asp25 residues) expressed in Escherichia coli BL21 (DE3) Rosetta T1R cells assessed as reduction in S-adenosyl-L-homocysteine production preincubated for 15 mins followed by 1.5 uM of tRNALeu(CAG) substrate and SAM addition and measured after 45 mins by MTase-Glo assay. The method in brief: (§3)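 MTase-Glo luminescence assay. 8 nM TrmD preincubated 15 min at ambient temperature with serially diluted inhibitor (0–500 μM) in 50 mM Tris-HCl pH 8.0, 80 mM NaCl, 1 mM MgCl2, 0.5 mM DTT, 0.01% Triton X-100. Reaction with 2 μM SAM and tRNALeu(CAG), 45 min at 37 °C. Detection 30 min in the dark, SAH read against a standard curve. IC50 by nonlinear regression. Two independent experiments in duplicate.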

Series [7] has as its system Enterococcus faecalis. As to the kind of experiment: Antibacterial activity against Enterococcus faecalis ATCC 51299 at 100 uM incubated for 24 hrs. Type of series: functional, organism-based. The method in brief:
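Single-concentration screen in brain heart infusion broth. Log-phase cells at ~5×10^5 cells/mL were grown with 100 μM compound for 24 h at 37 °C. Growth was read as OD600 and expressed as a percentage of untreated wells. DMSO and blank controls were included.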

The test system of series [8] is Mycobacterium tuberculosis. Nature of the series: Antibacterial activity against Mycobacterium tuberculosis ATCC 27294 at 100 uM incubated for 7 days. It is filed as functional, organism-based.
The test system of the next series is Pseudomonas aeruginosa. Nature of the series: Antibacterial activity against Pseudomonas aeruginosa PA14 incubated for 24 hrs by serial broth microdilution method. It is filed as functional, organism-based. In outline: as §1
Series [9] deals with Staphylococcus aureus. As to the kind of experiment: Antibacterial activity against methicillin-resistant Staphylococcus aureus ATCC 43300 incubated for 24 hrs by serial broth microdilution method. Type of series: functional. The method in brief: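 Growth read by OD600. MRSA in cation-adjusted Mueller–Hinton broth, M. smegmatis in complete 7H9. MIC50 and MIC90 are 50% and 90% growth inhibition versus drug-free controls. Two independent experiments, each in duplicate.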

The target of series [10] is T2, tRNA (guanine-N(1)-)-methyltransferase (Pseudomonas aeruginosa (strain ATCC 15692 / DSM 22644 / CIP 104116 / JCM14847 / LMG 12228 / 1C / PRS 101 / PAO1)) (UniProt Q9HXQ1).
T2 sequence (whole entry): T1 sequence (Q9HXQ1 whole entry)
As to the kind of experiment: Binding affinity to Pseudomonas aeruginosa tRNA (guanine(37)-N1)-methyltransferase (Leu5 to Asp25 residues) expressed in Escherichia coli BL21 (DE3) Rosetta T1R cells assessed as thermal stabilization of protein by measuring change in melting temperature at 0.1 mM by SYPRO orange based thermal shift assay. The method in brief: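 Thermal shift: 4 μM TrmD with 5× SYPRO Orange and ligand in 50 mM Tris-HCl pH 8, 150 mM NaCl, 1 mM MgCl2, 1 mM DTT, 0.05% Tween-20. Buffer-only control. Heated from 25 to 95 °C in a real-time PCR instrument, and Tm taken as the unfolding midpoint. Ligand levels: SAH 2 mM, inhibitors 0.1 mM.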

Series [11] concerns the target T2, tRNA (guanine-N(1)-)-methyltransferase (Pseudomonas aeruginosa (strain ATCC 15692 / DSM 22644 / CIP 104116 / JCM14847 / LMG 12228 / 1C / PRS 101 / PAO1)). Nature of the series: Inhibition of Pseudomonas aeruginosa tRNA (guanine(37)-N1)-methyltransferase (Leu5 to Asp25 residues) expressed in Escherichia coli BL21 (DE3) Rosetta T1R cells assessed as reduction in S-adenosyl-L-homocysteine production up to 50 uM preincubated for 15 mins followed by 1.5 uM of tRNALeu(CAG) substrate and SAM addition and measured after 45 mins by MTase-Glo assay. In outline:
as §3

Active and inactive are the calls of the source. Unless noted, the rule behind the calls is not given here.

Data on 13 compounds can be found in ChEMBL document CHEMBL4373727, “Thienopyrimidinone Derivatives That Inhibit Bacterial tRNA (Guanine37-N1)-Methyltransferase (TrmD) by Restructuring the Active Site with a Tyrosine-Flipping Mechanism” (J Med Chem, 2019).

The term IC50 denotes the concentration that gives 50% inhibition. For `O=C(NCc1ccc(CNC(=O)c2cc(=O)c(O)cn2O)cc1)c1csc2nc[nH]c(=O)c12`, the result (with Enterococcus faecalis [1]; in the series on Salmonella enteritidis; with Streptococcus pneumoniae [2]; with Escherichia coli; in the series with Klebsiella pneumoniae; in series [3]) was inactive. The outcome (in the series with Staphylococcus aureus [4]; in the series with Streptococcus pneumoniae [5]; in the series with Acinetobacter baumannii; in the series on Enterococcus faecalis [7]; in series [8]; in the series on Pseudomonas aeruginosa) was inactive. The result in the series on Staphylococcus aureus [9] was inactive. For the same compound, in the series with Erythrocyte, the Activity entry is recorded as “Non-Toxic”. Besides, the concentration for half-maximal inhibition (IC50) in series [6] worked out at 700 nM.

The ΔTm is the change in melting temperature against a reference sample. Take `CCCCCCCCNCc1ccc(CNC(=O)c2csc3ncnc(OCCCCCC)c23)cc1`: in series [10], the thermal shift (ΔTm) lay within 1 to 2 °C. The inhibition entry in series [11] is “inactive”.

For the compound `CCCCCCOc1ncnc2scc(C(=O)NCc3ccc(CNCc4ccccc4)cc3)c12`, in series [10], the thermal shift (ΔTm) lay within 1 to 2 °C. In series [11], the inhibition entry was “inactive”.

Consider `Cl.NCCOCCOCCNCc1ccc(CNC(=O)c2csc3nc[nH]c(=O)c23)cc1`, for which the result (in the series on Enterococcus faecalis [1]; in the series on Salmonella enteritidis; in the series on Streptococcus pneumoniae [2]; with Escherichia coli; in the series on Klebsiella pneumoniae; in series [3]) was inactive. Further, the outcome (in the series with Staphylococcus aureus [4]; in the series on Streptococcus pneumoniae [5]; with Acinetobacter baumannii; with Enterococcus faecalis [7]; in series [8]; in the series with Pseudomonas aeruginosa) was inactive. Moreover, the result in the series on Staphylococcus aureus [9] was inactive. Also, the Activity entry in the series with Erythrocyte was “Non-Toxic”. The IC50 in [6] came out at 450 nM.

For `Cl.NCCCCCNCc1ccc(CNC(=O)c2csc3nc[nH]c(=O)c23)cc1`, the result (in the series with Enterococcus faecalis [1]; with Salmonella enteritidis; with Streptococcus pneumoniae [2]; with Escherichia coli; with Klebsiella pneumoniae; in [3]) was inactive. The outcome (in the series with Staphylococcus aureus [4]; in the series with Streptococcus pneumoniae [5]; in the series with Acinetobacter baumannii; with Enterococcus faecalis [7]; in series [8]; with Pseudomonas aeruginosa) was inactive. Also, the outcome in the series on Staphylococcus aureus [9] was inactive. Further, in the series with Erythrocyte, the Activity result is given as “Non-Toxic”. Moreover, in series [6], the half-maximal inhibitory concentration (IC50) is 110 nM.

As for `COc1ncnc2scc(C(=O)NCc3ccc(CN4CCOCC4)cc3)c12`, the thermal shift (ΔTm) in [10] was 1 to 2 °C. In addition, in series [11], the inhibition result is “inactive”. The Activity entry in the series with Erythrocyte is “Non-Toxic”.

With `CCCOc1ncnc2scc(C(=O)NCc3ccc(CNCc4ccccc4)cc3)c12`, the ΔTm in [10] lay within 1 to 2 °C. For the same compound, the inhibition result in series [11] is “inactive”. For the same compound, in the series with Erythrocyte, the Activity entry is listed as “Non-Toxic”.

As to `Cl.NCCCCNCc1ccc(CNC(=O)c2csc3nc[nH]c(=O)c23)cc1`, the result (in the series with Enterococcus faecalis [1]; with Salmonella enteritidis; in the series with Streptococcus pneumoniae [2]; in the series on Escherichia coli; in the series on Klebsiella pneumoniae; in series [3]) was inactive. In addition, the outcome (in the series with Staphylococcus aureus [4]; in the series with Streptococcus pneumoniae [5]; with Acinetobacter baumannii; in the series with Enterococcus faecalis [7]; in series [8]; in the series with Pseudomonas aeruginosa) was inactive. Also, in the series with Staphylococcus aureus [9], the outcome was inactive. Further, the Activity entry with Erythrocyte is “Non-Toxic”. For the same compound, in [6], the half-inhibitory concentration (IC50) stood at 80 nM.

As to `CCCCCCCCNCc1ccc(CNC(=O)c2csc3ncnc(OCCC)c23)cc1`, the ΔTm in [10] was in the range of 1 to 2 °C. For the same compound, the inhibition entry in series [11] was “inactive”.

For `COc1ncnc2scc(C(=O)NCc3ccc(CNCc4ccccc4)cc3)c12`, the thermal shift (ΔTm) in series [10] fell in the range of 1 to 2 °C. Further, the inhibition entry in [11] is “inactive”. Besides, the Activity result in the series with Erythrocyte was “Non-Toxic”.

Turning to `CCCOc1ncnc2scc(C(=O)NCc3ccc(CN4CCOCC4)cc3)c12`, the thermal shift (ΔTm) in series [10] is 1 to 2 °C. Also, the inhibition result in series [11] is “inactive”. Also, the Activity entry in the series on Erythrocyte is “Non-Toxic”.

`CCCCCCCCNCc1ccc(CNC(=O)c2csc3ncnc(OC)c23)cc1`: the ΔTm in series [10] fell in the range of 1 to 2 °C. The inhibition result in series [11] is “inactive”. The Activity entry with Erythrocyte is reported as “Non-Toxic”.

For `Cl.NCCCCCCCNCc1ccc(CNC(=O)c2csc3nc[nH]c(=O)c23)cc1`, the result (with Enterococcus faecalis [1]; in the series with Salmonella enteritidis; in the series with Streptococcus pneumoniae [2]; with Escherichia coli; in the series with Klebsiella pneumoniae; in [3]) was inactive. For the same compound, the result (in the series on Staphylococcus aureus [4]; with Streptococcus pneumoniae [5]; with Acinetobacter baumannii; with Enterococcus faecalis [7]; in [8]; with Pseudomonas aeruginosa) was inactive. Also, the outcome in the series on Staphylococcus aureus [9] was inactive. Also, the Activity result in the series with Erythrocyte is recorded as “Non-Toxic”. In series [6], the IC50 turned out to be 140 nM.
